Test results: ChEMBL document CHEMBL4842338, “System-oriented optimization of multi-target 2,6-diaminopurine derivatives: Easily accessible broad-spectrum antivirals active against flaviviruses, influenza virus and SARS-CoV-2” (Eur J Med Chem, 2021)
Activity calls are given as the source filed them. No cut-off for these calls is given here.

Columns and labels:
SARS-CoV-2 [1] = assay: Antiviral activity against SARS-COV 2 infected in quadruplicate Vero E6 cells with DYRA supernatant assessed as reduction in viral replication at 20 uM; type: functional; details: Severe acute respiratory syndrome coronavirus 2, Vero C1008
[2] = Selectivity index, ratio of CC50 for human A549 cells to IC50 for Influenza A Puerto Rico/8/34/H1N1 infected in human A549 cells; type: toxicity, cell-based; details: read-out: Selectivity Index
Method in brief: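 MDCK or A549 cells (2.5 × 10⁵/well) infected with A/Puerto Rico/8/34 H1N1 for 1 h at 37 °C, then washed. Compound (0.5–20 μM) added in 2% FBS medium for 24 h, with DMSO final ≤0.2%. Virus in supernatants read by hemagglutination. CC₅₀ by MTT (2 × 10⁴ cells/well, same concentrations, 24 h, absorbance 570 nm). SI = CC₅₀/IC₅₀.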

Calu-3 = assay: Cytotoxicity against human Calu-3 cells infected with SARS-COV-2 by celltiter-glo luminescent cell viability assay; type: cell-based; details: calu-3
Method in brief: (§1)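 Compound-exposed cells assessed by CellTiter-Glo luminescence versus DMSO control; CC50 from dose-response.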

[3] = Stability of the compound in presence of 40 mM H2O2 in ethanol measured after 6 days; type: physicochemical; details: 144 h; time 6 day
Influenza A virus [4] = assay: Antiviral activity against Influenza A Puerto Rico/8/34/H1N1 infected in human A549 cells assessed as reduction in viral protein expression at 20 uM pretreated for 2 hrs followed by staining with anti-Flu antibody observed at 24 hrs post infection by In-cell western assay; type: functional, organism-based; details: A/Puerto Rico/8/1934(H1N1)
CDK9/cyclin T1 = CDK9/cyclin T1 (Homo sapiens, UniProt P50750); assay: Inhibition of human full length CDK9/ His-tagged cT1 assessed as residual activity at 5 uM using CDKtide as a substrate in the presence of BSA incubated for 10 mins by scintillation counting analysis relative to control; type: protein-complex assay; details: full length CDK9/His-tagged cyclin T1 complex, probe CDKtide, read-out: Activity
CDK9/cyclin T1, sequence (O60563 whole entry): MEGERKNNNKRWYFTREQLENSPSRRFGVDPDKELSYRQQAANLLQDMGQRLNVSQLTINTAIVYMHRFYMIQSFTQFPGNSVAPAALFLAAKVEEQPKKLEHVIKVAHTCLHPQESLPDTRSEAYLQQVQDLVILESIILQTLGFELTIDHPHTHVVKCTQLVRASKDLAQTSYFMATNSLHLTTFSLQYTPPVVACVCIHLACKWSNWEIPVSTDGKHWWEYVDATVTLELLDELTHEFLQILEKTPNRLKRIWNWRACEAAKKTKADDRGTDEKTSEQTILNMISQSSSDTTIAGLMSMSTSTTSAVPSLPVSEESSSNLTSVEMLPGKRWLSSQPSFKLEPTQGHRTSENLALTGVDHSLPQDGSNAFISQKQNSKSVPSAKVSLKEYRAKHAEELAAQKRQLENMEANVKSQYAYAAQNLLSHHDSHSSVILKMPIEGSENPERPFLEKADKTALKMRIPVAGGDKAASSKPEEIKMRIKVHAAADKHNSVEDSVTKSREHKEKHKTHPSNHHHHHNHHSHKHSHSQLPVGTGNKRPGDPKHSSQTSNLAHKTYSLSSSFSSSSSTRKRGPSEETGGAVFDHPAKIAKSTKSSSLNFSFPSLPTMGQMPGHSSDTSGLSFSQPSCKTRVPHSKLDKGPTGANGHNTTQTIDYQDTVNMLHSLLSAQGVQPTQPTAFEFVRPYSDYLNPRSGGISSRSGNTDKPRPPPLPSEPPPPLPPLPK
CDK9/cyclin T1, sequence (P50750 whole entry): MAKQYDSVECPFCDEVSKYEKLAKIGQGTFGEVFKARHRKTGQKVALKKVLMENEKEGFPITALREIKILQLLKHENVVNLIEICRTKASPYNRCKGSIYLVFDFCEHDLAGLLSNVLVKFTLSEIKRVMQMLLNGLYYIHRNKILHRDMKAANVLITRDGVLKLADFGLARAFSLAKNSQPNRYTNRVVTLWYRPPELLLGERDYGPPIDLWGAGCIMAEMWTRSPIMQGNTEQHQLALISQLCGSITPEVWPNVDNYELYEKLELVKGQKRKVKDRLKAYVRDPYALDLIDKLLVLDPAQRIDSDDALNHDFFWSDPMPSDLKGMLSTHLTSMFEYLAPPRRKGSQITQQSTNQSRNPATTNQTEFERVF
Method in brief: (§2)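 Compounds at fixed 5 μM; 10–50 ng kinase, substrate and NP-40/BSA per supplementary table, 10 μL at 30 °C for 10 min in low-binding tubes. Reactions spotted on filter, dried, scintillation counted. Mean ± SD of two independent experiments.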

Influenza A virus [5] = assay: Antiviral activity against Influenza A virus (A/parrot/Ulster/73(H7N1)) infected in human A549 cells assessed as reduction in viral protein expression at 20 uM treated for 2 to 6 hrs post infection and measured following infection of MDCK cells with supernatant for 24 hrs by time-of-addition assay; type: functional, organism-based; details: time 2-6 hrs
Caco-2 = assay: Cytotoxicity against human Caco2 cells infected with SARS-COV-2 assessed as reduction in cell viability by celltiter-glo luminescent cell viability assay; type: cell-based; method in brief: as §1
[6] = Selectivity index, ratio of CC50 for human Calu-3 cells infected with SARS-COV-2 to IC50 for SARS-COV 2 infected in human Calu-3 cells; type: toxicity, cell-based; details: read-out: Selectivity Index
[7] = Selectivity index, ratio of CC50 for human Huh-7 cells to IC50 for Dengue virus serotype 2 New Guinea C infected in pre-seeded Huh-7 cells assessed as inhibition of viral replication incubated for 72 hrs by immunodetection based plaque reduction assay; type: toxicity, cell-based; details: read-out: Selectivity Index
Influenza A virus [8] = assay: Antiviral activity against Influenza A Puerto Rico/8/34/H1N1 infected in human A549 cells assessed as reduction in viral protein expression at 20 uM treated for 24 hrs post viral adsorption followed by staining with anti-Flu antibody observed at 24 hrs post infection by In-cell western assay; type: functional, organism-based; details: A/Puerto Rico/8/1934(H1N1)
dengue virus type 2 [9] = assay: Antiviral activity against Dengue virus serotype 2 New Guinea C infected in pre-seeded Huh-7 cells assessed as inhibition of viral replication incubated for 72 hrs by immunodetection based secondary yield reduction assay; type: functional, organism-based; details: Dengue virus, New Guinea C, Huh-7, 72 h; read-out: IC50
Influenza A virus [10] = assay: Antiviral activity against Influenza A Puerto Rico/8/34/H1N1 infected in human A549 cells assessed as inhibition of viral replication after 24 hrs by hemagglutination assay; type: functional, organism-based; details: A/Puerto Rico/8/1934(H1N1), A549, 24 h
[11] = Selectivity index, ratio of CC50 for human Huh-7 cells to IC50 for West Nile virus lineage 1 (Italy/2009) infected in pre-seeded Huh-7 cells assessed as inhibition of viral replication incubated for 48 hrs by immunodetection based plaque reduction assay; type: toxicity, cell-based; details: read-out: Selectivity Index
SARS-CoV-2 [12] = assay: Antiviral activity against SARS-COV 2 infected in quadruplicate Vero E6 cells with DYRA supernatant assessed as reduction in viral replication at 0.8 uM; type: functional; details: Severe acute respiratory syndrome coronavirus 2, Vero C1008
dengue virus type 2 [13] = assay: Antiviral activity against Dengue virus serotype 2 New Guinea C infected in pre-seeded Huh-7 cells assessed as inhibition of viral replication incubated for 72 hrs by immunodetection based plaque reduction assay; type: functional, organism-based; details: Huh-7, 72 h
[14] = Inhibition of full length ZIKV NS5-MTase domain using 7MeGpppAC4 as a substrate incubated for 30 mins by filter binding assay; parameters: species or system Zika virus
Zika virus = assay: Antiviral activity against Zika virus H/PF/2013 infected in pre-seeded Huh-7 cells assessed as inhibition of viral replication incubated for 72 hrs by immunodetection based direct yield reduction assay; type: functional, organism-based; details: H/PF/2013, Huh-7, 72 h
Method in brief: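 Direct yield reduction in Huh7 cells (7000/well), infected with 50 TCID₅₀ of DENV or ZIKV, or 25 TCID₅₀ of WNV. Adsorption 1 h at 37 °C, then virus removed and serial compound dilutions added. Incubated 72 h (DENV, ZIKV) or 48 h (WNV). Viral antigen immunodetected on the monolayer. IC₅₀ by non-linear regression, mean of three experiments. SI = CC₅₀ (Huh7, CellTiter-Glo luminescence)/IC₅₀.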

[15] = target: Fyn (Tyrosine-protein kinase Fyn) (Homo sapiens, UniProt P06241); assay: Inhibition of human recombinant N terminal His6 tagged full length Fyn assessed as residual activity at 5 uM using […] as a substrate in the presence of NP-40 incubated for 10 mins by scintillation counting analysis relative to control; details: probe […], read-out: Activity; method in brief: as §2
Fyn (Tyrosine-protein kinase Fyn), sequence (P06241 whole entry): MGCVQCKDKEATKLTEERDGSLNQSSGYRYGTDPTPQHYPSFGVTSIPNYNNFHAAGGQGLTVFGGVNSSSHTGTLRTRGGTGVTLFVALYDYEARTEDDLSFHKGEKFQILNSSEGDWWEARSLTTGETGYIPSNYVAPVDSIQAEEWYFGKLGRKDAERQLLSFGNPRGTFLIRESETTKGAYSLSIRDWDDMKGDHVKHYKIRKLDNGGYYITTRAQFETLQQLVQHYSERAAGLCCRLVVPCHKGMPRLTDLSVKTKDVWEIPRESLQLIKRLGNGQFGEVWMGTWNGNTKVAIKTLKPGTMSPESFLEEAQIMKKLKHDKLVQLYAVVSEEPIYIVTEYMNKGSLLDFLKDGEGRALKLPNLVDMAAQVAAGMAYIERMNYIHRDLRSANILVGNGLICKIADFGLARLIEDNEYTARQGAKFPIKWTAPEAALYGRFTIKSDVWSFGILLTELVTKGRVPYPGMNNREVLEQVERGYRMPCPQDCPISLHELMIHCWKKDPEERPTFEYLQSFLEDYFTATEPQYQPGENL

Influenza A virus [16] = assay: Antiviral activity against Influenza A Puerto Rico/8/34/H1N1 infected in human A549 cells assessed as inhibition of hemagglutinin expression at 20 uM treated for 1 hr during viral absorption followed by infection of fresh cell monolayer of A549 cells with supernatant for 24 hrs by In-cell western assay; type: functional; details: A/Puerto Rico/8/1934(H1N1)
Method in brief: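 A549 cells infected with PR8 H1N1 and given 20 μM compound: 2 h before infection (PRE), 1 h during adsorption (DUR), or 24 h after adsorption (POST); supernatants used to infect fresh monolayers for 24 h; anti-HA in-cell western; RFU as % of untreated infected; 3 replicates from two experiments.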

[17] = Inhibition of Dengue virus 2 […] RNA dependent RNA polymerase incubated for 10 mins by picogreen staining based fluorescent analysis (Rvb= 0.27+/-0.03 uM); parameters: species or system dengue virus type 2
Influenza A virus [18] = assay: Antiviral activity against Influenza A/California/04/2009H1N1 infected in human A549 cells assessed as reduction in viral protein expression at 20 uM treated for 24 hr post viral adsorption followed by staining with anti-Flu antibody observed at 24 hrs post infection by In-cell western assay; type: functional, organism-based
[19] = Cytotoxicity against human Huh-7 cells infected with SARS-COV-2 assessed as reduction in cell viability by celltiter-glo luminescent cell viability assay; type: cell-based; details: Huh-7 cells infected with SARS-COV-2; method in brief: as §1

## FC(F)(F)c1cccc(Nc2nc(NCCOc3ccccc3)nc3[nH]cnc23)c1
SARS-CoV-2 [1]
  inhibition at 20 µM: 91.9%
[2]
  selectivity ratio: 11
Calu-3
  CC50: 120 µM
[3]
  Stabilty: Unstable
Influenza A virus [4]
  Activity: Active
CDK9/cyclin T1
  activity at 10 min, 5 µM: > 98%
Influenza A virus [5]
  Activity: Active
Caco-2
  CC50: 81.3 µM
[6]
  selectivity ratio: 240
[7]
  selectivity ratio at 72 h: 222
Influenza A virus [8]
  Activity: Active
Dengue virus type 2 [9]
  IC50: 2.6 µM
Influenza A virus [10]
  IC50: 9.9 µM
[11]
  selectivity ratio at 48 h: 51
SARS-CoV-2 [12]
  inhibition at 0.8 µM: 83.5%
Dengue virus type 2 [13]
  IC50: 0.9 µM
[14]
  IC50: Not Active
Zika virus
  IC50: 0.8 µM
[15]
  activity at 10 min, 5 µM: > 98%
Influenza A virus [16]
  inhibition at 20 µM: 50%
[17]
  IC50: 20.8 µM
Influenza A virus [18]
  Activity: Active
[19]
  CC50: 200 µM
